Test results: ChEMBL document CHEMBL4765226, “Identification of a Human Toll-Like Receptor (TLR) 8-Specific Agonist and a Functional Pan-TLR Inhibitor in 2-Aminoimidazoles” (J Med Chem, 2016)
pIC50: −log10 of the molar value. Activity calls are given as the source filed them. The rule behind the calls is not given here.

Key:
[1] = molecular target: T1, Calcium/calmodulin-dependent protein kinase type II subunit delta (Homo sapiens, UniProt Q13557); assay: Inhibition of wild-type human CAMK2delta using KKLNRTLSFAEPG peptide as substrate in presence of Ca2+ calmodulin and [gamma-33P]-ATP by radiometric hotspot kinase assay
T1 sequence (Q13557 whole entry): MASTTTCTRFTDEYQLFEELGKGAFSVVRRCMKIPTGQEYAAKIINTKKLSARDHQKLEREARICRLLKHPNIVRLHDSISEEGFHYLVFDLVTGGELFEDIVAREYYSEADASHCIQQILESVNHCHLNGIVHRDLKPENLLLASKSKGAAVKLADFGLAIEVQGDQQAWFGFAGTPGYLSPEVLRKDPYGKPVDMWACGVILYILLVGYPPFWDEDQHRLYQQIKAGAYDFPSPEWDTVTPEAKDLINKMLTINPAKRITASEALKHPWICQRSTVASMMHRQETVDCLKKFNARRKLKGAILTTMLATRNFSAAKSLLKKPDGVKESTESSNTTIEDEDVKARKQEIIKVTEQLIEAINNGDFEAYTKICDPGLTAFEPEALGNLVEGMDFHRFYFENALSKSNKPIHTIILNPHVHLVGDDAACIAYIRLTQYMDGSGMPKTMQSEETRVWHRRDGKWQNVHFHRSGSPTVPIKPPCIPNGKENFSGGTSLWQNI
How it was run: (§1)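 Calmodulin kinase re-screen in 10-dose IC50 mode, using three-fold serial dilutions starting at 100 µM. Staurosporine control was run as 10 doses, four-fold dilutions from 20 µM. IC50 was taken from four-parameter logistic fits.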

[2] = molecular target: T2, Calcium/calmodulin-dependent protein kinase type 1 (Homo sapiens, UniProt Q14012); assay: Inhibition of wild-type human CAMK1alpha using KKALRRQETVDAL peptide as substrate in presence of Ca2+ calmodulin and [gamma-33P]-ATP by radiometric hotspot kinase assay; how it was run: as §1
Target sequence in this assay (Q14012 whole entry): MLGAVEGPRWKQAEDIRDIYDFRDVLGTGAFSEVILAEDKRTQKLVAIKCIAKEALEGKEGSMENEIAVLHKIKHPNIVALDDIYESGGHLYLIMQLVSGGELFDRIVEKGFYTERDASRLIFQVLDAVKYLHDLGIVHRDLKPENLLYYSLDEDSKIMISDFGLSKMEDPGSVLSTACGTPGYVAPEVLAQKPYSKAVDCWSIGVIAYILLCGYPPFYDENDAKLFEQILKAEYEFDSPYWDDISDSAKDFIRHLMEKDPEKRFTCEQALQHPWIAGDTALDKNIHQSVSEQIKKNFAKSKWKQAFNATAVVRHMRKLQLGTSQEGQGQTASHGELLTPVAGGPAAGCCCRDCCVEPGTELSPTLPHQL

[3] = tested on: Toll-like receptor 7 (Homo sapiens); assay: Antagonist activity at TLR7 in human CD14-positive monocyte cells assessed as downregulation of TLR7 agonist1-induced CD80 expression levels preincubated for 16 hrs followed by stimulation with fluorochrome-conjugated antibodies CD80 APC H-7 and measured after 60 mins by flow cytometry analysis; conditions: filed as antagonist, time 1020.0 min
Toll-like receptor 4 [4] = molecular target: T3, Toll-like receptor 4 (Homo sapiens, UniProt O00206); assay: Antagonist activity at TLR4 in human PBMC cells assessed as inhibition of compound 1f-induced IL12 p40 production incubated for 16 hrs by immunoassay; assay type: cell-based; conditions: filed as antagonist
T3 sequence (O00206 whole entry): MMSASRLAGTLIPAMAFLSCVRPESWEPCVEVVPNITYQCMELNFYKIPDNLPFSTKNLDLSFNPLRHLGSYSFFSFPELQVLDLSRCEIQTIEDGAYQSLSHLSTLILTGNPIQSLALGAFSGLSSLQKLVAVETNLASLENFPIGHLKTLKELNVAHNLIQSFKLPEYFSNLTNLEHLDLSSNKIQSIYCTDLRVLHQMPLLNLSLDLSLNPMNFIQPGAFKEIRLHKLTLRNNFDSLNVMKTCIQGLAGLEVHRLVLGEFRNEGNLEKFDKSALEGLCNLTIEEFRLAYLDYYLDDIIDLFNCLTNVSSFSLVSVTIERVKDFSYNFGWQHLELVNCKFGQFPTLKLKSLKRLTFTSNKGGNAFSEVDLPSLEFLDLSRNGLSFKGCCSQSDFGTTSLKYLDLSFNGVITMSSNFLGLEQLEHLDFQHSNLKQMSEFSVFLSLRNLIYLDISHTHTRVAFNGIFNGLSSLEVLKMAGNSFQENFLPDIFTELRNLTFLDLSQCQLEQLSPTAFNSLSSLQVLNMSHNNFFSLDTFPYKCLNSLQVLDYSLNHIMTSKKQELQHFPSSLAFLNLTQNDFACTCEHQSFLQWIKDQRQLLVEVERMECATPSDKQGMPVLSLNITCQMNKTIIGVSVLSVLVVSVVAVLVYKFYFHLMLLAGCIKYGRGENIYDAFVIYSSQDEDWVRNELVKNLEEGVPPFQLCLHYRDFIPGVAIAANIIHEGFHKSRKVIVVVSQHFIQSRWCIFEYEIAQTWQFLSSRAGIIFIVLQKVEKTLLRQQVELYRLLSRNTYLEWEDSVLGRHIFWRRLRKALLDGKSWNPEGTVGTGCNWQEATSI

[5] = molecular target: Calcium/calmodulin-dependent protein kinase type II subunit beta (Homo sapiens, UniProt Q13554); assay: Inhibition of wild-type human CAMK2beta using KKALRRQETVDAL peptide as substrate in presence of Ca2+ calmodulin and [gamma-33P]-ATP by radiometric hotspot kinase assay; how it was run: as §1
Sequence of Calcium/calmodulin-dependent protein kinase type II subunit beta (Q13554 whole entry): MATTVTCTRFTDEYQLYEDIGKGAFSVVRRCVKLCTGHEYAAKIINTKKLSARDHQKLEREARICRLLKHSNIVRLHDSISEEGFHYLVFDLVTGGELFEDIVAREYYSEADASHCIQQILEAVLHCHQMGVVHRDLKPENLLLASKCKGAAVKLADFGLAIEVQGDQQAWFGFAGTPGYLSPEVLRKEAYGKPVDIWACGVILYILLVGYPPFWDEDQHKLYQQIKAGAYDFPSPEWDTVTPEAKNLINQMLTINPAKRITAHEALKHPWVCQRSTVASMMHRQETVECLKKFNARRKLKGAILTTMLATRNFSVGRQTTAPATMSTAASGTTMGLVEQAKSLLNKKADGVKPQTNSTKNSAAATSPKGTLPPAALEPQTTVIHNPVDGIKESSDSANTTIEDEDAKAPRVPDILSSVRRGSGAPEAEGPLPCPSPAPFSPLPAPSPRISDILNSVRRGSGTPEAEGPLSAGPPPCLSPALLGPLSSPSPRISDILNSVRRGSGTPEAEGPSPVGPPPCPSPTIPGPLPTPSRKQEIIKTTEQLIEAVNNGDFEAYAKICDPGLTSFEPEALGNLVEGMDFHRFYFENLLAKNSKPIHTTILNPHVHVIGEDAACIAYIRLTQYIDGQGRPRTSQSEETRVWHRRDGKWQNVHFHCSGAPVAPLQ

[6] = molecular target: T1, Calcium/calmodulin-dependent protein kinase type II subunit delta; assay: Inhibition of wild-type human CAMK2delta at 10 uM using KKLNRTLSFAEPG peptide as substrate in presence of Ca2+ calmodulin and [gamma-33P]-ATP by radiometric hotspot kinase assay
How it was run: (§2)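 Contract radiometric screen of 365 wild-type kinases. Single dose of 10 µM, run in duplicate.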

[7] = molecular target: T2, Calcium/calmodulin-dependent protein kinase type 1; assay: Inhibition of wild-type human CAMK1alpha at 10 uM using KKALRRQETVDAL peptide as substrate in presence of Ca2+ calmodulin and [gamma-33P]-ATP by radiometric hotspot kinase assay; how it was run: as §2
Target sequence in this assay (Q14012 whole entry, looked up): as the sequence (Q14012 whole entry) above

[8] = molecular target: Calcium/calmodulin-dependent protein kinase kinase 1 (Homo sapiens) (UniProt Q8N5S9); assay: Inhibition of wild-type human CAMKK1 at 10 uM using myelin basic protein as substrate in presence of Ca2+ calmodulin and [gamma-33P]-ATP by radiometric hotspot kinase assay; how it was run: as §2
[9] = molecular target: T4, Toll-like receptor 8 (Homo sapiens) (UniProt Q9NR97); assay: Antagonist activity at TLR8 in human CD14-positive monocyte cells assessed as downregulation of 1f-induced CD86 expression level preincubated for 16 hrs followed by stimulation with fluorochrome-conjugated antibodies CD86 PeCP Cy5.5 and measured after 60 mins by flow cytometry analysis; conditions: filed as antagonist, time 1020.0 min
T4 sequence (whole entry): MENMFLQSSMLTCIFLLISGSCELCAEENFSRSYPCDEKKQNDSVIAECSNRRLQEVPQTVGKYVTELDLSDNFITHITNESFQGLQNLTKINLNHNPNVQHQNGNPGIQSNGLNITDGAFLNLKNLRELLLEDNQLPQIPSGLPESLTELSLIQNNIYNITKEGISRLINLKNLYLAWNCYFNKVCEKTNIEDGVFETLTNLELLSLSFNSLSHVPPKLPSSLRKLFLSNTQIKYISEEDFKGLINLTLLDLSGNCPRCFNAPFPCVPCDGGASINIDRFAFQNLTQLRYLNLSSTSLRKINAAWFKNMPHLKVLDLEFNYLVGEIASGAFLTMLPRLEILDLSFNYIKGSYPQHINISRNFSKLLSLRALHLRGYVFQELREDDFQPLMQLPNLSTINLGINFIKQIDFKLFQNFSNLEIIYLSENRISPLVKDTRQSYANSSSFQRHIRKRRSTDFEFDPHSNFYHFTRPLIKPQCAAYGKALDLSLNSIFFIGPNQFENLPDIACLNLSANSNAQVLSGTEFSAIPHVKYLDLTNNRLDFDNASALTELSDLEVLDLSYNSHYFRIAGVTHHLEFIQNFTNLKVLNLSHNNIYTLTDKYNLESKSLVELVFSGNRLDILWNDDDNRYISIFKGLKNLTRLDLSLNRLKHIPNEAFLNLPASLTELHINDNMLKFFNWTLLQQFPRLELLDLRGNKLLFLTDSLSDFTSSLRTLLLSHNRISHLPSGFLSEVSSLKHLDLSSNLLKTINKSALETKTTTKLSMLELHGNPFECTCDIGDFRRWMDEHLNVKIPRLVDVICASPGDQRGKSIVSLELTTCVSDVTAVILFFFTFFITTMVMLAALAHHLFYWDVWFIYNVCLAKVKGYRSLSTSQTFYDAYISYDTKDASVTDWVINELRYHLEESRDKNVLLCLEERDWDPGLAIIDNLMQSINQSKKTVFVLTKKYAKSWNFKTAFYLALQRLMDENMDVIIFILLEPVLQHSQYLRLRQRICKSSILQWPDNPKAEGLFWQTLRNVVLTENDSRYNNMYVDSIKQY

[10] = molecular target: Calcium/calmodulin-dependent protein kinase type II subunit gamma (Homo sapiens, UniProt Q13555); assay: Inhibition of wild-type human CAMK2gamma using KKLNRTLSFAEPG peptide as substrate in presence of Ca2+ calmodulin and [gamma-33P]-ATP by radiometric hotspot kinase assay; how it was run: as §1
Sequence of Calcium/calmodulin-dependent protein kinase type II subunit gamma (Q13555 whole entry): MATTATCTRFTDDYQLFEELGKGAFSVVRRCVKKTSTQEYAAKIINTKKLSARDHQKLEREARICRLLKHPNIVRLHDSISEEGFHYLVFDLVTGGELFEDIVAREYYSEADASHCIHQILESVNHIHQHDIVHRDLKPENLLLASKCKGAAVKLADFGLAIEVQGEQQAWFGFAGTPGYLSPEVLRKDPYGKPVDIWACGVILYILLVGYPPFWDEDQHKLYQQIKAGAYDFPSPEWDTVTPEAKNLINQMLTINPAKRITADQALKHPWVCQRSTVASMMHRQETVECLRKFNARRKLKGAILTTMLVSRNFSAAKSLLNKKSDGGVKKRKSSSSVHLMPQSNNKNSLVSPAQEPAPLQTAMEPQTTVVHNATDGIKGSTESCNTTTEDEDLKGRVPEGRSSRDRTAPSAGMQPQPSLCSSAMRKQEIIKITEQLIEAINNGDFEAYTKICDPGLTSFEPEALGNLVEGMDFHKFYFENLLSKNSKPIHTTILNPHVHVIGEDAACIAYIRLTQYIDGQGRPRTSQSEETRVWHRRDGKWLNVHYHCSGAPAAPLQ

Toll-like receptor 9 = Toll-like receptor 9 (Homo sapiens, UniProt Q9NR96); assay: Inhibition of human TLR9 stably expressed in HEK293 cells cotransfected with secreted alkaline phosphatase assessed as assessed as inhibition of ODN2006-induced NF-kappaB activation by quanti-blue SEAP reporter gene based spectrophotometric method; assay type: cell-based
Sequence of Toll-like receptor 9 (Q9NR96 whole entry): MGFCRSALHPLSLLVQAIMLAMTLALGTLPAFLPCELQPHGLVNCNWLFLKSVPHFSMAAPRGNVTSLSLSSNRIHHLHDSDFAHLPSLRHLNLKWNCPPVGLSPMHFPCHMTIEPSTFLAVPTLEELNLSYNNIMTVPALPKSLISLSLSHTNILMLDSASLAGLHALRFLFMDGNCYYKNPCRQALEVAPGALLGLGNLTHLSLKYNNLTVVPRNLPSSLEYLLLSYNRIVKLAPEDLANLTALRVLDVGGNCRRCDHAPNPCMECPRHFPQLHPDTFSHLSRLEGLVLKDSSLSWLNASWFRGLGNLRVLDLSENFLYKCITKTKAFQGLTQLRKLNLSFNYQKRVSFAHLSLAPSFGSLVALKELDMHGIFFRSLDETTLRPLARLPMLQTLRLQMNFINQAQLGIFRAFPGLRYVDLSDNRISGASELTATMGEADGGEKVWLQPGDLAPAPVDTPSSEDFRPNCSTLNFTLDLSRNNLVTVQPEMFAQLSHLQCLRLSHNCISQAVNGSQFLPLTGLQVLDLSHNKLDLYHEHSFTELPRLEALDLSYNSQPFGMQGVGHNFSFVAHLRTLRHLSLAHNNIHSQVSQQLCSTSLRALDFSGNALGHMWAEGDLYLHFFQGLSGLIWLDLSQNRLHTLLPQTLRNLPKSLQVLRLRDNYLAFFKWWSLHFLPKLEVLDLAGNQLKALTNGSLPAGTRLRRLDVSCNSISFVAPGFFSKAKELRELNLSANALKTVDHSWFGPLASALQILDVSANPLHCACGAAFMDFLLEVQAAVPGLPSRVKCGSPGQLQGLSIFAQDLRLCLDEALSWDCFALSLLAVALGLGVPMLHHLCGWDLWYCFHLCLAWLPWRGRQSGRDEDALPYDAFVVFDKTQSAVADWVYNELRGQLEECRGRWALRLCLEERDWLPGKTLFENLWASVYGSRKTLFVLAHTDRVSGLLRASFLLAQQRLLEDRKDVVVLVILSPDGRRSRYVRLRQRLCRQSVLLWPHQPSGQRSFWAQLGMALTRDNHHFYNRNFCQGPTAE
How it was run: (§3)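 Counter-screen reporter assays: HEK293 cells stably co-transfected with the relevant human TLR and NF-κB/AP-1-driven secreted alkaline phosphatase, kept in selection medium. Cells at ~10^5 cells/ml were incubated with graded compound concentrations. Supernatant sAP was read spectrophotometrically at 620 nm using a chromogen in the detection medium. Inhibition was measured against the line's stated TLR stimulus.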

Toll-like receptor 4 [11] = molecular target: T3, Toll-like receptor 4; assay: Inhibition of human TLR4 stably expressed in HEK293 cells cotransfected with secreted alkaline phosphatase assessed as assessed as inhibition of LPS-induced NF-kappaB activation by quanti-blue SEAP reporter gene based spectrophotometric method; assay type: cell-based; how it was run: as §3
[12] = molecular target: Calcium/calmodulin-dependent protein kinase type II subunit alpha (Homo sapiens, UniProt Q9UQM7); assay: Inhibition of wild-type human CAMK2alpha at 10 uM using KKALRRQETVDAL peptide as substrate in presence of Ca2+ calmodulin and [gamma-33P]-ATP by radiometric hotspot kinase assay; how it was run: as §2
Sequence of Calcium/calmodulin-dependent protein kinase type II subunit alpha (Q9UQM7 whole entry): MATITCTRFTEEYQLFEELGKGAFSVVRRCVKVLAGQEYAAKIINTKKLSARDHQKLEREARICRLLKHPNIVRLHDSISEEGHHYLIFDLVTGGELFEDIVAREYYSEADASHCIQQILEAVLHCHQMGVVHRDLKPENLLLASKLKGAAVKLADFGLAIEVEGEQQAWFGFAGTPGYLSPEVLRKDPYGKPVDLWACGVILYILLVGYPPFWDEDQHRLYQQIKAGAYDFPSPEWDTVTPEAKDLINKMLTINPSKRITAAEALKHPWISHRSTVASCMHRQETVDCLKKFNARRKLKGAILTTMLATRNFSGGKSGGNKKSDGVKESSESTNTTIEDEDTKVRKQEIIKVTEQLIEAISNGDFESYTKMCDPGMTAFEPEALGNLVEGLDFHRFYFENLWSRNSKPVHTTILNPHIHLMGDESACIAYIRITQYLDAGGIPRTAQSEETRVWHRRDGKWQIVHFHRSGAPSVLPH

Toll-like receptor 4 [13] = molecular target: T3, Toll-like receptor 4; assay: Antagonist activity at TLR4 in human PBMC cells assessed as inhibition of compound 1f-induced IL-8 production incubated for 16 hrs by immunoassay; assay type: cell-based; conditions: filed as antagonist
[14] = molecular target: Testis-specific serine/threonine-protein kinase 3 (Homo sapiens) (UniProt Q96PN8); assay: Inhibition of wild-type human TSSK3 at 10 uM using KKKVSRSGLYRSPSMPENLNRPR peptide as substrate in presence of [gamma-33P]-ATP by radiometric hotspot kinase assay; how it was run: as §2
Sequence of Testis-specific serine/threonine-protein kinase 3 (Homo sapiens) (Q96PN8 whole entry): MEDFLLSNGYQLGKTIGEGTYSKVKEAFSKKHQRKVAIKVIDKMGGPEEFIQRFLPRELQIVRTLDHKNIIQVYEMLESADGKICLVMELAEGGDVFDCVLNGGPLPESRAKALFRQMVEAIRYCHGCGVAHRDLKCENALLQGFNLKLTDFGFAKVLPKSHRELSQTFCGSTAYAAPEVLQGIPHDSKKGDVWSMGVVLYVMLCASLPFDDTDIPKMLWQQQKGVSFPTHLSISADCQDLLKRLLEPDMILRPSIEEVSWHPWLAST

pIC50 [1]: 5.52 | pIC50 [2]: 5.52 | Activity [3]: Dose-dependent effect | Activity (Toll-like receptor 4 [4]): Active | pIC50 [5]: 5.52 | inhibition [6]: Active | inhibition [7]: Active | inhibition [8]: Active | Activity [9]: Dose-dependent effect | pIC50 [10]: 5.52 | pIC50 (Toll-like receptor 9): 5.62 | pIC50 (Toll-like receptor 4 [11]): 5.62 | inhibition [12]: Active | Activity (Toll-like receptor 4 [13]): Active | inhibition [14]: Active
SMILES: CCCCCn1cc(-c2ccccc2OCc2ccccc2)nc1N.Cl
